≈ marks a conversion by molar mass, not a printed value.
Experiments:
Type in all cases: functional
Candida albicans [1] = experiment: Antifungal activity against Candida albicans SC5314 after 24 hrs by micro-broth dilution method; details: SC5314, 24 h
How it was run: (§1)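 Broth microdilution per NCCLS on Candida albicans. Compounds were dissolved in DMSO, serially diluted in growth medium, inoculated and incubated at 35 °C. Growth was read at 24 h, and MIC80 was taken as the first well with about 80% growth reduction relative to the drug-free control. Values are the mean of three replicates.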

Candida albicans [2] = experiment: Antifungal activity against Candida albicans Y0109 after 24 hrs by micro-broth dilution method; details: Y0109, 24 h; how it was run: as §1
Cryptococcus neoformans = experiment: Antifungal activity against Cryptococcus neoformans after 72 hrs by micro-broth dilution method
How it was run: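 Cryptococcus neoformans tested by NCCLS micro-broth dilution. Compounds were dissolved in DMSO, serially diluted in medium, inoculated and incubated at 35 °C. MIC80 was read at 72 h as the first well showing approximately 80% growth reduction compared with the drug-free well. Values are the mean of three replicate tests.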

Candida parapsilosis = experiment: Antifungal activity against Candida parapsilosis by micro-broth dilution method; details: Lodderomyces parapsilosis
How it was run: (§2)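 MIC80 by broth microdilution in 96-well format following NCCLS. Compounds were dissolved in DMSO, serially diluted in growth medium, inoculated and incubated at 35 °C. The endpoint was the first well with about 80% growth reduction versus the drug-free well. Values are means of three replicate tests.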

Candida tropicalis = experiment: Antifungal activity against Candida tropicalis by micro-broth dilution method; how it was run: as §2
Trichophyton rubrum = experiment: Antifungal activity against Trichophyton rubrum by micro-broth dilution method; how it was run: as §2
Kluyveromyces marxianus = experiment: Antifungal activity against Candida kefyr by micro-broth dilution method; how it was run: as §2
Aspergillus fumigatus = experiment: Antifungal activity against Aspergillus fumigatus by micro-broth dilution method; how it was run: as §2

SMILES | MIC (Candida albicans [1]) | MIC (Candida albicans [2]) | MIC (Cryptococcus neoformans) | MIC (Candida parapsilosis) | MIC (Candida tropicalis) | MIC (Trichophyton rubrum) | MIC (Kluyveromyces marxianus) | MIC (Aspergillus fumigatus)
N#Cc1ccccc1Cn1cc(CN(CC(O)(Cn2cncn2)c2ccc(F)cc2F)C2CC2)nn1 (stereo not drawn) | 0.25 µg/mL (≈ 0.51 µM) | 16 µg/mL (≈ 32.6 µM) | 64 µg/mL (≈ 130 µM) | 2 µg/mL (≈ 4.08 µM) | 1 µg/mL (≈ 2.04 µM) | 2 µg/mL (≈ 4.08 µM) | 1 µg/mL (≈ 2.04 µM) | > 64 µg/mL
CC(C)N(Cc1cn(Cc2cccc(C#N)c2)nn1)CC(O)(Cn1cncn1)c1ccc(F)cc1F (stereo not drawn) | < 0.125 µg/mL | 0.0625 µg/mL (≈ 0.127 µM) | 64 µg/mL (≈ 130 µM) | 16 µg/mL (≈ 32.5 µM) | 16 µg/mL (≈ 32.5 µM) | 16 µg/mL (≈ 32.5 µM) | 0.25 µg/mL (≈ 0.508 µM) | > 64 µg/mL
CC(C)N(Cc1cn(Cc2ccccc2C#N)nn1)CC(O)(Cn1cncn1)c1ccc(F)cc1F (stereo not drawn) | 0.25 µg/mL (≈ 0.508 µM) | 0.0156 µg/mL (≈ 0.0317 µM) | 64 µg/mL (≈ 130 µM) | 8 µg/mL (≈ 16.2 µM) | 1 µg/mL (≈ 2.03 µM) | 2 µg/mL (≈ 4.06 µM) | 1 µg/mL (≈ 2.03 µM) | > 64 µg/mL
CN(C/C=C/C#CC(C)(C)C)Cc1cccc2ccccc12 [TERBINAFINE] | 16 µg/mL (≈ 54.9 µM) | 2 µg/mL (≈ 6.86 µM) | 8 µg/mL (≈ 27.5 µM) | < 0.125 µg/mL | < 0.125 µg/mL | < 0.125 µg/mL | 0.0625 µg/mL (≈ 0.214 µM) | 0.25 µg/mL (≈ 0.858 µM)
CCc1ccc(Cn2cc(CN(CC(O)(Cn3cncn3)c3ccc(F)cc3F)C3CC3)nn2)cc1 (stereo not drawn) | 4 µg/mL (≈ 8.1 µM) | 0.25 µg/mL (≈ 0.507 µM) | 1 µg/mL (≈ 2.03 µM) | 4 µg/mL (≈ 8.1 µM) | 2 µg/mL (≈ 4.05 µM) | 2 µg/mL (≈ 4.05 µM) | 0.25 µg/mL (≈ 0.507 µM) | > 64 µg/mL
OC(CN(Cc1cn(Cc2c(Cl)cccc2Cl)nn1)C1CC1)(Cn1cncn1)c1ccc(F)cc1F (stereo not drawn) | 4 µg/mL (≈ 7.49 µM) | 0.0625 µg/mL (≈ 0.117 µM) | 64 µg/mL (≈ 120 µM) | 4 µg/mL (≈ 7.49 µM) | 4 µg/mL (≈ 7.49 µM) | 1 µg/mL (≈ 1.87 µM) | 0.25 µg/mL (≈ 0.468 µM) | > 64 µg/mL
CC(C)N(Cc1cn(Cc2ccccc2)nn1)CC(O)(Cn1cncn1)c1ccc(F)cc1F (stereo not drawn) | < 0.125 µg/mL | 0.0039 µg/mL (≈ 0.00834 µM) | 8 µg/mL (≈ 17.1 µM) | 0.25 µg/mL (≈ 0.535 µM) | < 0.125 µg/mL | < 0.125 µg/mL | 0.0625 µg/mL (≈ 0.134 µM) | 64 µg/mL (≈ 137 µM)
OC(CN(Cc1cn(Cc2cccc(Br)c2)nn1)C1CC1)(Cn1cncn1)c1ccc(F)cc1F (stereo not drawn) | 0.0156 µg/mL (≈ 0.0287 µM) | 0.0156 µg/mL (≈ 0.0287 µM) | 0.25 µg/mL (≈ 0.459 µM) | 0.25 µg/mL (≈ 0.459 µM) | 4 µg/mL (≈ 7.35 µM) | 0.25 µg/mL (≈ 0.459 µM) | 0.0625 µg/mL (≈ 0.115 µM) | > 64 µg/mL
OC(CN(Cc1cn(Cc2ccccc2F)nn1)C1CC1)(Cn1cncn1)c1ccc(F)cc1F (stereo not drawn) | 0.5 µg/mL (≈ 1.03 µM) | 0.0625 µg/mL (≈ 0.129 µM) | 8 µg/mL (≈ 16.5 µM) | 1 µg/mL (≈ 2.07 µM) | 0.5 µg/mL (≈ 1.03 µM) | 0.25 µg/mL (≈ 0.517 µM) | 0.0156 µg/mL (≈ 0.0323 µM) | > 64 µg/mL
OC(CN(Cc1cn(Cc2cccc(Cl)c2)nn1)C1CC1)(Cn1cncn1)c1ccc(F)cc1F (stereo not drawn) | 1 µg/mL (≈ 2 µM) | 0.0156 µg/mL (≈ 0.0312 µM) | 64 µg/mL (≈ 128 µM) | 8 µg/mL (≈ 16 µM) | 4 µg/mL (≈ 8 µM) | 4 µg/mL (≈ 8 µM) | 0.0156 µg/mL (≈ 0.0312 µM) | > 64 µg/mL
CC(C)N(Cc1cn(Cc2cccc(Cl)c2)nn1)CC(O)(Cn1cncn1)c1ccc(F)cc1F (stereo not drawn) | < 0.125 µg/mL | 0.0156 µg/mL (≈ 0.0311 µM) | 32 µg/mL (≈ 63.7 µM) | 4 µg/mL (≈ 7.97 µM) | 2 µg/mL (≈ 3.98 µM) | 2 µg/mL (≈ 3.98 µM) | 0.25 µg/mL (≈ 0.498 µM) | > 64 µg/mL
CC(C)N(Cc1cn(Cc2ccc(Cl)cc2)nn1)CC(O)(Cn1cncn1)c1ccc(F)cc1F (stereo not drawn) | < 0.125 µg/mL | 0.0625 µg/mL (≈ 0.125 µM) | 4 µg/mL (≈ 7.97 µM) | 2 µg/mL (≈ 3.98 µM) | 0.5 µg/mL (≈ 0.996 µM) | 0.5 µg/mL (≈ 0.996 µM) | 0.25 µg/mL (≈ 0.498 µM) | > 64 µg/mL
CC(C)N(Cc1cn(Cc2ccccc2F)nn1)CC(O)(Cn1cncn1)c1ccc(F)cc1F (stereo not drawn) | < 0.125 µg/mL | 0.0156 µg/mL (≈ 0.0321 µM) | 2 µg/mL (≈ 4.12 µM) | 0.25 µg/mL (≈ 0.515 µM) | < 0.125 µg/mL | < 0.125 µg/mL | 0.0625 µg/mL (≈ 0.129 µM) | > 64 µg/mL
CC(C)N(Cc1cn(Cc2c(Cl)cccc2Cl)nn1)CC(O)(Cn1cncn1)c1ccc(F)cc1F (stereo not drawn) | 0.0039 µg/mL (≈ 0.00727 µM) | < 0.125 µg/mL | 0.0625 µg/mL (≈ 0.117 µM) | 0.0625 µg/mL (≈ 0.117 µM) | 0.0156 µg/mL (≈ 0.0291 µM) | 0.0156 µg/mL (≈ 0.0291 µM) | 0.0156 µg/mL (≈ 0.0291 µM) | > 64 µg/mL
N#Cc1ccc(Cn2cc(CN(CC(O)(Cn3cncn3)c3ccc(F)cc3F)C3CC3)nn2)cc1 (stereo not drawn) | 1 µg/mL (≈ 2.04 µM) | 0.0625 µg/mL (≈ 0.127 µM) | 64 µg/mL (≈ 130 µM) | 4 µg/mL (≈ 8.15 µM) | 4 µg/mL (≈ 8.15 µM) | 4 µg/mL (≈ 8.15 µM) | 1 µg/mL (≈ 2.04 µM) | > 64 µg/mL
CC(C)N(Cc1cn(Cc2cccc(F)c2)nn1)CC(O)(Cn1cncn1)c1ccc(F)cc1F (stereo not drawn) | < 0.125 µg/mL | 0.0156 µg/mL (≈ 0.0321 µM) | 4 µg/mL (≈ 8.24 µM) | 0.25 µg/mL (≈ 0.515 µM) | < 0.125 µg/mL | < 0.125 µg/mL | 0.0625 µg/mL (≈ 0.129 µM) | > 64 µg/mL

Reference: ChEMBL document CHEMBL1250476, “Synthesis and antifungal evaluation of novel triazole derivatives as inhibitors of cytochrome P450 14alpha-demethylase” (2010)
